Assay results as given in ChEMBL document CHEMBL1132657, “CoMFA study of novel phenyl ring-substituted 3alpha-(diphenylmethoxy)tropane analogues at the dopamine transporter” (J Med Chem, 1999).

How the values were obtained:
[1] = target: T1, Sodium-dependent dopamine transporter (Rattus norvegicus, UniProt P23977); experiment: Inhibition of [3H]dopamine uptake in rat caudate putamen tissue.; assay type: functional, tissue-based
How it was run: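 Rat caudate putamen chopped into 225 µm slices, in oxygenated Krebs-HEPES at 37 °C. Stopped with ice-cold buffer and filtered; accumulated label extracted in methanol/HCl and counted by scintillation. Specific uptake; IC50 by linear regression on the linear portion of the concentration–response curve.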

[2] = target: T1, Sodium-dependent dopamine transporter; experiment: Displacement of [3H]WIN-35428 binding to the dopamine transporter in rat caudate putamen tissue.; assay type: tissue-based

T1 sequence (P23977 whole entry): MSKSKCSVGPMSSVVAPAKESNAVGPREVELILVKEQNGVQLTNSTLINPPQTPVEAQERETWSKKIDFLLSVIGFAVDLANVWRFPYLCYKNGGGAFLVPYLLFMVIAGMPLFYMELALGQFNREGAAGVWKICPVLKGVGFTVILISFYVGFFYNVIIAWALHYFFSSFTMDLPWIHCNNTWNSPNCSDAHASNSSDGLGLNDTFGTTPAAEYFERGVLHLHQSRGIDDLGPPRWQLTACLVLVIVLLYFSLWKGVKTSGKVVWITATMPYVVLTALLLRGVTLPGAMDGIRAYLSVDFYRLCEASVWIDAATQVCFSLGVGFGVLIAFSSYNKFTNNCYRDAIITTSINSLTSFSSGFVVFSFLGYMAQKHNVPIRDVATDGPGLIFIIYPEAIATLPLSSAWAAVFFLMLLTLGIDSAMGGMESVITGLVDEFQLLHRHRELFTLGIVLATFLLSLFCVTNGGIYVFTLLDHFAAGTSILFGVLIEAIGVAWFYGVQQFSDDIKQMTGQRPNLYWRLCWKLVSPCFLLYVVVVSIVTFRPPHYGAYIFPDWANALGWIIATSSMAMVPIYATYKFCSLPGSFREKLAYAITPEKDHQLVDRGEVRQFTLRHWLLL

SMILES	IC50 [1]	Ki [2]
Cc1cccc(C(O[C@H]2C[C@H]3CC[C@@H](C2)N3C)c2ccc(F)cc2)c1 (stereo not given in full)	108 nM	30.9 nM
CN1[C@@H]2CC[C@H]1C[C@@H](OC(c1ccccc1)c1cccc(Br)c1)C2 (stereo not given in full)	104 nM	27 nM
CN1[C@@H]2CC[C@H]1C[C@@H](OC(c1ccc(F)cc1)c1cccc(C(F)(F)F)c1)C2 (stereo not given in full)	182 nM	88.1 nM
CN1[C@@H]2CC[C@H]1C[C@@H](OC(c1ccccc1)c1ccccc1Cl)C2 (stereo not given in full)	977 nM	–
CN1[C@@H]2CC[C@H]1C[C@@H](OC(c1ccc(F)cc1)c1ccc(Br)cc1)C2 (stereo not given in full)	27.2 nM	15.2 nM
CN1[C@@H]2CC[C@H]1C[C@@H](OC(c1ccc(F)cc1)c1cccc(F)c1)C2 (stereo not given in full)	139 nM	–
CN1[C@@H]2CC[C@H]1C[C@@H](OC(c1ccccc1)c1cccc([N+](=O)[O-])c1)C2 (stereo not given in full)	795 nM	187 nM
Cc1cccc(C(O[C@H]2C[C@H]3CC[C@@H](C2)N3C)c2ccccc2)c1 (stereo not given in full)	226 nM	78 nM
CN1[C@@H]2CC[C@H]1C[C@@H](OC(c1ccccc1)c1ccc(F)c(F)c1)C2 (stereo not given in full)	181 nM	27.9 nM
CN1[C@@H]2CC[C@H]1C[C@@H](OC(c1ccc(F)cc1)c1cccc(Cl)c1)C2 (stereo not given in full)	123 nM	23.4 nM
CN1[C@@H]2CC[C@H]1C[C@@H](OC(c1ccc(F)cc1)c1cccc(Br)c1)C2 (stereo not given in full)	179 nM	38.2 nM
